Data taken from ChEMBL document CHEMBL1275462 (Antimicrob Agents Chemother, 2008).
≈ marks a conversion by molar mass, not a printed value. Calls of active or inactive are those of the source. The rule behind the calls is not given here.

Key:
Staphylococcus aureus [1] = assay: Antimicrobial activity against methicillin-resistant Staphylococcus aureus BK2529 assessed as concentration required for minimum inhibition of BRP-resistant subpopulation growth by Etest; format: functional
How it was run: (§1)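 Etest (manufacturer's method) and population analysis: overnight cultures serially diluted and plated on TSA with increasing oxacillin or BPR, CFU counted after 48 h at 37°C. Colonies from subpopulations growing at high oxacillin or BPR were picked, restreaked on antibiotic-free TSA for three passages, then retested by population analysis.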

Staphylococcus aureus [2] = assay: Antimicrobial activity against methicillin-resistant Staphylococcus aureus COL assessed as concentration required for bacterial subpopulation growth; format: functional; how it was run: as §1
Staphylococcus aureus [3] = assay: Antimicrobial activity against methicillin-resistant Staphylococcus aureus HAR22 assessed as concentration required for bacterial subpopulation growth; format: functional; how it was run: as §1
Staphylococcus aureus [4] = assay: Antimicrobial activity against methicillin-resistant Staphylococcus aureus USA300 by Etest; format: functional; how it was run: as §1
Staphylococcus aureus [5] = assay: Antimicrobial activity against methicillin-resistant Staphylococcus aureus USA300 assessed as concentration required for minimum inhibition of BRP-resistant subpopulation growth; format: functional; how it was run: as §1
Staphylococcus aureus [6] = assay: Antimicrobial activity against vancomycin-intermediate Staphylococcus aureus JH9 obtained from bacteremic patient by Etest; format: functional
How it was run: (§2)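 Etest and population analysis: overnight cultures plated on TSA with increasing vancomycin, oxacillin or BPR, CFU counted after 48 h at 37°C. For VRSA strains, vancomycin plates also run with constant 1 µg/ml BPR. Vancomycin Etest read after overnight 37°C incubation on TSA with or without 1 µg/ml BPR.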

Staphylococcus aureus [7] = assay: Antimicrobial activity against methicillin-resistant Staphylococcus aureus HAR22 by Etest; format: functional; how it was run: as §1
Staphylococcus aureus [8] = assay: Antimicrobial activity against methicillin-resistant Staphylococcus aureus BK2529 by Etest; format: functional; how it was run: as §1
Staphylococcus aureus [9] = assay: Antimicrobial activity against methicillin-resistant Staphylococcus aureus BK2529 assessed as concentration required for minimum inhibition of oxacillin-resistant subpopulation growth by Etest; format: functional; how it was run: as §1
MecA = target: T1, MecA (Staphylococcus aureus, UniProt Q7DHH4); assay: Inhibition of methicillin-resistant Staphylococcus aureus COL PBP2a by competitive assay; parameters: species or system Staphylococcus aureus subsp. aureus COL
T1 sequence (Q7DHH4 whole entry): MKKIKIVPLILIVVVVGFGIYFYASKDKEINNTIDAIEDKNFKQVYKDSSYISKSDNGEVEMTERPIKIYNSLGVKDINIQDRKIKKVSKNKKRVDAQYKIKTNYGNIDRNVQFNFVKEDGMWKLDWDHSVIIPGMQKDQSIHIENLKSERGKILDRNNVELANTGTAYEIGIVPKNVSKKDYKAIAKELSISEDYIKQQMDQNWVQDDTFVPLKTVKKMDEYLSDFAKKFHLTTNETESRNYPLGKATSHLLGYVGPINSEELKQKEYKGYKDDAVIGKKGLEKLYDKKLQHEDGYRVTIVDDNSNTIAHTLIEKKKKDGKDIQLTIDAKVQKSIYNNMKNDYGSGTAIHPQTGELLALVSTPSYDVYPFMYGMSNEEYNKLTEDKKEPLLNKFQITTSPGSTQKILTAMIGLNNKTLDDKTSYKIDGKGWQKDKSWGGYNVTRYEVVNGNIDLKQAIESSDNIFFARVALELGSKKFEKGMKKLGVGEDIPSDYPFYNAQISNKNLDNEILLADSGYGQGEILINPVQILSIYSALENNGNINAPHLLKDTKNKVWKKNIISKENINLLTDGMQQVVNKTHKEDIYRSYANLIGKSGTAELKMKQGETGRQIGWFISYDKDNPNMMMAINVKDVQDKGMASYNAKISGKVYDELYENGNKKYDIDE
How it was run: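 Purified soluble PBP 2A (mecA expressed in E. coli, 97% pure) at 0.8 µM, preincubated with drug 30 min at 30°C. Then 20 µM Bocillin FL added for 10 min at 37°C, quenched with SDS-PAGE buffer and boiled. Drug range 0.5–20 µM; for IC50, BPR 0.5–200 µM or oxacillin 5–6,000 µM. Curve fitting.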

Staphylococcus aureus [10] = assay: Antimicrobial activity against methicillin-resistant Staphylococcus aureus HU25 assessed as concentration required for minimum inhibition of BRP-resistant subpopulation growth; format: functional; how it was run: as §1
Staphylococcus aureus [11] = assay: Antimicrobial activity against methicillin-resistant Staphylococcus aureus HU25 by Etest; format: functional; how it was run: as §1
Staphylococcus aureus [12] = assay: Antimicrobial activity against methicillin-resistant Staphylococcus aureus BK2529 assessed as concentration required for bacterial subpopulation growth; format: functional; how it was run: as §1
Staphylococcus aureus [13] = assay: Antimicrobial activity against methicillin-resistant Staphylococcus aureus E2125 assessed as concentration required for minimum inhibition of BRP-resistant subpopulation growth by Etest; format: functional; how it was run: as §1
Staphylococcus aureus [14] = assay: Antimicrobial activity against methicillin-resistant Staphylococcus aureus HDE288 assessed as concentration required for bacterial subpopulation growth; format: functional; how it was run: as §1
Staphylococcus aureus [15] = assay: Antimicrobial activity against methicillin-resistant Staphylococcus aureus BK2464 assessed as concentration required for minimum inhibition of oxacillin-resistant subpopulation growth by Etest; format: functional; how it was run: as §1
Staphylococcus aureus [16] = assay: Antimicrobial activity against methicillin-resistant Staphylococcus aureus COL assessed as concentration required for minimum inhibition of BRP-resistant subpopulation growth; format: functional; how it was run: as §1
Staphylococcus aureus [17] = assay: Effect on cell wall composition of Staphylococcus aureus COL at 0.4 ug/ml by HPLC method; format: functional, organism-based
How it was run: (§3)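 Strain COL was grown in 1-liter cultures at 37°C to OD620 0.4, with or without drug at 0.4 µg/ml in the medium. Peptidoglycan was then purified and analysed by HPLC elution profile.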

Staphylococcus aureus [18] = assay: Antimicrobial activity against oxacillin-resistant Staphylococcus aureus COLVA harboring Tn1546 transposon by Etest; format: functional; how it was run: as §2
Staphylococcus aureus [19] = assay: Antimicrobial activity against methicillin-resistant Staphylococcus aureus HAR24 by Etest; format: functional; how it was run: as §1
Staphylococcus aureus [20] = assay: Effect on cell wall composition of Staphylococcus aureus COL at 0.4 ug/ml after 100 mins by HPLC method; format: functional, organism-based; how it was run: as §3
Staphylococcus aureus [21] = assay: Antimicrobial activity against methicillin-resistant Staphylococcus aureus HPV107 assessed as concentration required for minimum inhibition of oxacillin-resistant subpopulation growth by Etest; format: functional; how it was run: as §1
Staphylococcus aureus [22] = assay: Antimicrobial activity against methicillin-resistant Staphylococcus aureus HAR24 assessed as concentration required for bacterial subpopulation growth; format: functional; how it was run: as §1
Staphylococcus aureus [23] = assay: Antimicrobial activity against methicillin-resistant Staphylococcus aureus HPV107 assessed as concentration required for minimum inhibition of BRP-resistant subpopulation growth by Etest; format: functional; how it was run: as §1
Staphylococcus aureus [24] = assay: Antimicrobial activity against methicillin-resistant Staphylococcus aureus USA300 assessed as concentration required for minimum inhibition of oxacillin-resistant subpopulation growth by Etest; format: functional; how it was run: as §1
Staphylococcus aureus [25] = assay: Antimicrobial activity against methicillin-resistant Staphylococcus aureus HAR24 assessed as concentration required for minimum inhibition of oxacillin-resistant subpopulation growth by Etest; format: functional; how it was run: as §1
Staphylococcus aureus [26] = assay: Antimicrobial activity against methicillin-resistant Staphylococcus aureus HAR24 assessed as concentration required for minimum inhibition of BRP-resistant subpopulation growth; format: functional; how it was run: as §1

**Q.** For Nc1nc(/C(=N/O)C(=O)N[C@@H]2C(=O)N3C(C(=O)O)=C(/C=C4\CCN([C@@H]5CCNC5)C4=O)CS[C@H]23)ns1 [CEFTOBIPROLE], which Activity (Staphylococcus aureus [1]) is on record?
**A.** 1.5 µg/mL

**Q.** And the Activity (Staphylococcus aureus [2])?
**A.** 3 µg/mL

**Q.** What about the Activity (Staphylococcus aureus [3]) of the same compound?
**A.** 1.5 µg/mL

**Q.** And the MIC (Staphylococcus aureus [4])?
**A.** 1.5 µg/mL (≈ 2.81 µM)

**Q.** What about the Activity (Staphylococcus aureus [5]) of the same compound?
**A.** 0.8 µg/mL

**Q.** What about the MIC (Staphylococcus aureus [6]) of the same compound?
**A.** 0.8 µg/mL (≈ 1.5 µM)

**Q.** And the MIC (Staphylococcus aureus [7])?
**A.** 0.8 µg/mL (≈ 1.5 µM)

**Q.** What about the MIC (Staphylococcus aureus [8]) of the same compound?
**A.** 1.5 µg/mL (≈ 2.81 µM)

**Q.** What about the Activity (Staphylococcus aureus [9]) of the same compound?
**A.** 1.5 µg/mL

**Q.** What about the IC50 (MecA) of the same compound?
**A.** 3.2 µM

**Q.** And the Activity (Staphylococcus aureus [10])?
**A.** 3 µg/mL

**Q.** What about the MIC (Staphylococcus aureus [11]) of the same compound?
**A.** 3 µg/mL (≈ 5.61 µM)

**Q.** And the Activity (Staphylococcus aureus [12])?
**A.** 3 µg/mL

**Q.** What about the Activity (Staphylococcus aureus [13]) of the same compound?
**A.** 1.5 µg/mL

**Q.** And the Activity (Staphylococcus aureus [14])?
**A.** 3 µg/mL

**Q.** And the Activity (Staphylococcus aureus [15])?
**A.** 1.5 µg/mL

**Q.** What about the Activity (Staphylococcus aureus [16]) of the same compound?
**A.** 3 µg/mL

**Q.** What about the Activity (Staphylococcus aureus [17]) of the same compound?
**A.** Active

**Q.** What about the MIC (Staphylococcus aureus [18]) of the same compound?
**A.** 1.5 µg/mL (≈ 2.81 µM)

**Q.** And the MIC (Staphylococcus aureus [19])?
**A.** 1.5 µg/mL (≈ 2.81 µM)

**Q.** What about the Activity (Staphylococcus aureus [20]) of the same compound?
**A.** inactive

**Q.** And the Activity (Staphylococcus aureus [21])?
**A.** 0.8 µg/mL

**Q.** And the Activity (Staphylococcus aureus [22])?
**A.** 3 µg/mL

**Q.** And the Activity (Staphylococcus aureus [23])?
**A.** 0.8 µg/mL

**Q.** What about the Activity (Staphylococcus aureus [24]) of the same compound?
**A.** 1.5 µg/mL

**Q.** And the Activity (Staphylococcus aureus [25])?
**A.** 1.5 µg/mL

**Q.** And the Activity (Staphylococcus aureus [26])?
**A.** 3 µg/mL
